From ChEMBL document CHEMBL4715765, “Fluoro analogs of bioactive oxy-sterols: Synthesis of an EBI2 agonist with enhanced metabolic stability” (Bioorg Med Chem Lett, 2016) come the findings set out here.

A short description of series [1]: Metabolic stability in rat liver microsomes assessed as half life. In kind it is ADME, Microsome. (Liver microsomes are vesicles of endoplasmic reticulum, rich in cytochrome P450 enzymes.)
The target of series [2] is G-protein coupled receptor 183 (Mus musculus) (UniProt Q3U6B2). The series is described as follows: Agonist activity at Go2-q-coupled mouse EBI2 expressed in COS7 cell membranes assessed as stimulation of [35S]GTPgammaS binding at 1 uM preincubated for 20 mins followed by [35S]GTPgammaS addition and measured after 1 hr by scintillation counting analysis relative to control. In kind it is functional. Particulars: Membrane, filed as agonist, time 80.0 min. The gist of the method:
(§1)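 [35S]GTPγS binding measured on COS7 cells transiently transfected with human, rat or mouse EBI2, using a Gαo2 chimera set-up. Concentration-response testing ran up to a top concentration of 1. EC50 and % Emax were taken from the curves, with Emax referenced to 7α,25-OHC.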

Series [3] is described as follows: Cmax in mouse at 20 mg/kg, ip. In kind it is ADME, organism-based. Also noted: route intraperitoneal, dose 20 mg/kg. The note with it: in vivo.
A short description of series [4]: Metabolic stability in human liver microsomes assessed as half life. In kind it is ADME, Microsome.
Series [5] can be described thus: Tmax in mouse at 20 mg/kg, ip. In kind it is ADME, organism-based. The note with it: in vivo.
Series [6] is described as follows: AUClast in mouse at 20 mg/kg, ip. Also noted: route intraperitoneal, time 0 - last, dose 20 mg/kg. In kind it is ADME, organism-based. The note with it: in vivo.
Series [7] deals with G-protein coupled receptor 183 (Rattus norvegicus, UniProt D4A7K7). The series is described as follows: Agonist activity at Go2-q-coupled rat EBI2 expressed in COS7 cell membranes assessed as stimulation of [35S]GTPgammaS binding preincubated for 20 mins followed by [35S]GTPgammaS addition and measured after 1 hr by scintillation counting analysis. Also noted: species or system Membrane. In short, it runs like this:
as §1
A general note: Binding of GTPγS marks nucleotide exchange on a G protein.

Series [8] addresses G-protein coupled receptor 183 (Mus musculus, UniProt Q3U6B2). The series is described as follows: Agonist activity at Go2-q-coupled mouse EBI2 expressed in COS7 cell membranes assessed as stimulation of [35S]GTPgammaS binding preincubated for 20 mins followed by [35S]GTPgammaS addition and measured after 1 hr by scintillation counting analysis. In kind it is functional, Membrane. The gist of the method:
as §1

The nature of series [9]: Terminal half life in mouse at 20 mg/kg, sc. In kind it is ADME, organism-based. The note with it: in vivo, read-out: beta t1/2 (converted).
A short description of series [10]: AUClast in mouse at 20 mg/kg, sc. In kind it is ADME, organism-based. Set-up: time 0 - last, route subcutaneous, dose 20 mg/kg. The note with it: in vivo.
Series [11] is described as follows: Metabolic stability in mouse liver microsomes assessed as half life. In kind it is ADME, Microsome.
The target in series [12] is T1, G-protein coupled receptor 183 (Homo sapiens, UniProt P32249). The series is described as follows: Agonist activity at Go2-q-coupled human EBI2 expressed in COS7 cell membranes assessed as stimulation of [35S]GTPgammaS binding at 1 uM preincubated for 20 mins followed by [35S]GTPgammaS addition and measured after 1 hr by scintillation counting analysis relative to control. In kind it is functional. Particulars: Membrane, filed as agonist, time 80.0 min. The gist of the method: as §1
T1 sequence (P32249 whole entry): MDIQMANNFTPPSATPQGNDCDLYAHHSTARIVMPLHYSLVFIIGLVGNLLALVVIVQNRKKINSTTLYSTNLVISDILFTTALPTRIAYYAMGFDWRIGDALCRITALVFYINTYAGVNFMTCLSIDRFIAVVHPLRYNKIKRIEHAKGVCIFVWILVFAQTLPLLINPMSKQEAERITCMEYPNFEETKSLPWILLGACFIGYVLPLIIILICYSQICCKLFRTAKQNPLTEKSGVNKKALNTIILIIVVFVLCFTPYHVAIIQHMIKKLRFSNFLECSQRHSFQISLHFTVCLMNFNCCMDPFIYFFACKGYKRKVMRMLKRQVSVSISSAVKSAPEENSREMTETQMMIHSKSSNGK

Series [13] has as its target G-protein coupled receptor 183 (Rattus norvegicus) (UniProt D4A7K7). The series is described as follows: Agonist activity at Go2-q-coupled rat EBI2 expressed in COS7 cell membranes assessed as stimulation of [35S]GTPgammaS binding at 1 uM preincubated for 20 mins followed by [35S]GTPgammaS addition and measured after 1 hr by scintillation counting analysis relative to control. Particulars: Membrane, filed as agonist, time 80.0 min. The gist of the method: as §1

Series [14] concerns the target T1, G-protein coupled receptor 183. The series is described as follows: Agonist activity at Go2-q-coupled human EBI2 expressed in COS7 cell membranes assessed as stimulation of [35S]GTPgammaS binding preincubated for 20 mins followed by [35S]GTPgammaS addition and measured after 1 hr by scintillation counting analysis. In kind it is functional, Membrane. The gist of the method: as §1

The target is the same in series [15]. The series is described as follows: Agonist activity at Go2-q-coupled EBI2 (unknown origin) expressed in COS7 cell membranes assessed as stimulation of [35S]GTPgammaS binding preincubated for 20 mins followed by [35S]GTPgammaS addition and measured after 1 hr by scintillation counting analysis. In kind it is functional, Membrane. In short, it runs like this:
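[35S]GTPγS binding measured in membranes of COS7 cells transiently transfected with human, rat or mouse EBI2, with receptor coupled through Go2. Compounds tested as concentration-response series (log M plots) to give EC50 and % Emax for each species' receptor.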

The nature of series [16]: Tmax in mouse at 20 mg/kg, sc. In kind it is ADME, organism-based. Particulars: in vivo.
Series [17] in a line: Terminal half life in mouse at 20 mg/kg, ip. Particulars: in vivo, read-out: beta t1/2 (converted). In kind it is ADME, organism-based.
Series [18] can be described thus: Cmax in mouse at 20 mg/kg, sc. Also noted: route subcutaneous, dose 20 mg/kg. In kind it is ADME, organism-based. The note with it: in vivo.
Series [19] in a line: Elimination half-life in po dosed mouse. In kind it is ADME, organism-based. Particulars: in vivo, read-out: beta t1/2 (converted).

The structures appear in SMILES notation.

G-protein coupled receptor 183 (Mus musculus, UniProt Q3U6B2), sequence (Q3U6B2 whole entry): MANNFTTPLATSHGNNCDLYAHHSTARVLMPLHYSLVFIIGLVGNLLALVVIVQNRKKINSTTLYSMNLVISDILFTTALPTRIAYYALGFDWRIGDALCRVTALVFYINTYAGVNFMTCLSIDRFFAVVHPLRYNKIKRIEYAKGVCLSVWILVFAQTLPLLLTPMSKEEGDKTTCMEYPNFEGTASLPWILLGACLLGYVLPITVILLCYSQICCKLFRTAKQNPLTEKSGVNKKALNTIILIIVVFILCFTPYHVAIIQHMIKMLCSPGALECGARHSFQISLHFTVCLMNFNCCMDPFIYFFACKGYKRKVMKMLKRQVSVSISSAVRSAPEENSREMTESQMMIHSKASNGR
G-protein coupled receptor 183 (Mus musculus), sequence (Q3U6B2 whole entry): as above
G-protein coupled receptor 183 (Rattus norvegicus), sequence (D4A7K7 whole entry): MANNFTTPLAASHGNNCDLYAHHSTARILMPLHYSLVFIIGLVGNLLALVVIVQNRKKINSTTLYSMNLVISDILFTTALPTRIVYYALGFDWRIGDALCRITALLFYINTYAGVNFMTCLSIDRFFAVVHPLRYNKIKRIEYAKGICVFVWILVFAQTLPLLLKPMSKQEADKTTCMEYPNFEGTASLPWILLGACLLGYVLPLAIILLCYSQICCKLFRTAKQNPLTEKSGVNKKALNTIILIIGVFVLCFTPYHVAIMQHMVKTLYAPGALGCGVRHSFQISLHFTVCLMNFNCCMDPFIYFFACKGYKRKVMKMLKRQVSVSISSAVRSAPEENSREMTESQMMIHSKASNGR
G-protein coupled receptor 183 (Rattus norvegicus, UniProt D4A7K7), sequence (D4A7K7 whole entry): as above

As to `C[C@H](CCCC(C)(C)O)[C@H]1CC[C@H]2[C@@H]3[C@H](O)C=C4C[C@@H](O)CC[C@]4(C)[C@H]3CC[C@]12C`, the half-life in series [1] was 15 min; in series [4] it was 30 min; in [9], 30 min; in series [11], 11 min; in series [17] it was 24 min. The maximum response (Emax) in series [2], in series [12] and in series [13] was 100% in each case. In addition, the values for the highest concentration (Cmax) in series [3] and in series [18] were 4460 ng/mL and 4340 ng/mL, respectively. The figures for the Tmax in series [5] and in series [16] were 15 min and 19.8 min, respectively. In addition, the results for the area under the curve AUC(0-t) in [6] and in [10] were 2940 ng·h/mL and 3140 ng·h/mL, respectively. In addition, the concentration giving a half-maximal response (EC50) is 1.31 nM in series [7], 0.702 nM in series [8], 0.032 nM in series [14] and 0.14 nM in [15].

For `C[C@H](CCCC(C)(C)O)[C@H]1CC[C@H]2[C@@H]3[C@@H](O)C=C4C[C@@H](O)CC[C@]4(C)[C@H]3CC[C@]12C`, the concentration giving a half-maximal response (EC50) in series [15] turned out to be 2.1 nM.

`C[C@H](CCCC(C)(C)O)[C@H]1CC[C@H]2[C@H]3[C@H](CC[C@]12C)[C@@]1(C)CC[C@H](O)CC1=C[C@@]3(O)C(F)(F)F`: the Emax in series [2] was 60%; in [12] it was 100%; in series [13] it was 88%. Further, the EC50 in series [7] worked out at 14.4 nM; in series [8], 14.4 nM; in series [14], 4.1 nM.

Turning to `CC(CO)CCC[C@@H](C)[C@H]1CC[C@H]2[C@H]3C(CC[C@]12C)[C@@]1(C)CC[C@H](O)CC1=C[C@@H]3O` (single isomer, unassigned), in series [15], the EC50 turned out to be 51 nM.

In the case of `C[C@H](CCCC(C)(C)O)[C@H]1CC[C@H]2[C@H]3[C@H](CC[C@]12C)[C@@]1(C)CC[C@H](O)CC1=C[C@]3(O)C(F)(F)F`, the half-life in series [1] was 31 min; in [4], 131 min; in series [19], 600 min; in [11] it was more than 180 min. Further, the maximal response (Emax) in series [2] was 136%; in series [12] it was 122%; in series [13], 116%. In addition, the values for the 50% effective concentration (EC50) in series [7], in series [8] and in [14] were 1.08 nM, 1.64 nM and 0.102 nM, respectively.

On to `CC(CO)CCC[C@@H](C)[C@H]1CC[C@H]2[C@H]3C(CC[C@]12C)[C@@]1(C)CC[C@H](O)CC1=C[C@H]3O` (single isomer, unassigned), for which the concentration giving a half-maximal response (EC50) in [15] stood at 1.3 nM.

For orientation: Emax means the greatest response seen or fitted, relative to the assay's reference. As a reminder, the Cmax is the peak of the concentration-time curve. The term Tmax denotes the time at which the peak concentration occurs. The term AUC(0-t) denotes exposure summed from dosing to a finite time, without extrapolation to infinity. A low value points to low exposure. For orientation: EC50 means the concentration needed to bring the measured effect to its halfway point.
